Measured values: ChEMBL document CHEMBL1255368, “Posaconazole against Candida glabrata isolates with various susceptibilities to fluconazole” (2008)
In brackets after ≈: the same amount, converted by molar mass. Activity calls are given as the source filed them.

Assays:
Nakaseomyces glabratus [1] = experiment: (§1) Antifungal activity against 2.44 x 10^8 CFU fluconazole-susceptible Candida glabrata isolate 4293 infected neutropenic CD1 mouse disseminated candidiasis model assessed as reduction in kidney tissue fungal burden at 25 mg/kg/day, ip administered 24 hrs post infection measured 7 days post infection by colony count method; type: functional, organism-based
Procedure, shortened: (§2)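 Male CD1 mice (25 g) made neutropenic with cyclophosphamide 200 mg/kg i.p. on days −4, +1 and +4, then infected i.v. via the lateral tail vein (0.2 ml). Dosing started 24 h post-challenge, once daily for 6 days, 0.2 ml: POS by oral gavage, FLC i.p. On day 7, homogenized kidneys (entire organ) plated on Sabouraud agar; CFU per kidney pair; 7–8 mice per group.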

Nakaseomyces glabratus [2] = experiment: as §1, with “1.04” for “2.44”; type: functional, organism-based
Nakaseomyces glabratus [3] = experiment: Fungistatic activity against Candida glabrata isolate 4198 assessed as 99.9% reduction of initial fungal load at 0.5 times MIC after 48 hrs using colony count method by time-kill method; type: functional, organism-based
Procedure, shortened: (§3)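 0.5 McFarland suspension from a 48-h plate, diluted 1:10 into MOPS-buffered RPMI 1640 with drug at 0.5× or 8× MIC. Shaken at 35°C; sampled at 0, 2, 4, 8 and 24 h, serially diluted and plated in triplicate on Sabouraud agar for 48 h at 35°C. Detection limit 20 CFU/ml; fungicidal = 99.9% fall from initial inoculum. Each isolate tested at least twice.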

Nakaseomyces glabratus [4] = experiment: Fungistatic activity against Candida glabrata isolate 4205 assessed as 99.9% reduction of initial fungal load at 0.5 times MIC after 48 hrs using colony count method by time-kill method; type: functional, organism-based; procedure, shortened: as §3
Nakaseomyces glabratus [5] = experiment: Fungistatic activity against Candida glabrata isolate 4293 assessed as 99.9% reduction of initial fungal load at 0.5 times MIC after 48 hrs using colony count method by time-kill method; type: functional, organism-based; procedure, shortened: as §3
Candida parapsilosis [6] = experiment: Fungistatic activity against Candida parapsilosis ATCC 22019 assessed as 99.9% reduction of int initial fungal load at 0.5 times MIC after 48 hrs using colony count method by time-kill method; type: functional, organism-based
Nakaseomyces glabratus [7] = experiment: Fungistatic activity against Candida glabrata 4370 assessed as 99.9% reduction of int initial fungal load at 0.5 times MIC after 48 hrs using colony count method by time-kill method; type: functional, organism-based; procedure, shortened: as §3
Nakaseomyces glabratus [8] = experiment: Fungistatic activity against Candida glabrata isolate 4198 assessed as 99.9% reduction of initial fungal load at 8 times MIC after 48 hrs using colony count method by time-kill method; type: functional, organism-based; procedure, shortened: as §3
Nakaseomyces glabratus [9] = experiment: Fungistatic activity against Candida glabrata isolate 4205 assessed as 99.9% reduction of initial fungal load at 8 times MIC after 48 hrs using colony count method by time-kill method; type: functional, organism-based
Nakaseomyces glabratus [10] = experiment: Fungistatic activity against Candida glabrata isolate 4293 assessed as 99.9% reduction of initial fungal load at 8 times MIC after 48 hrs using colony count method by time-kill method; type: functional, organism-based; procedure, shortened: as §3
Nakaseomyces glabratus [11] = experiment: as §1, with “15” for “25”, “po” for “ip”; type: functional, organism-based; procedure, shortened: as §2
Nakaseomyces glabratus [12] = experiment: as §1, with “1.04” for “2.44”, “30” for “25”, “po” for “ip”; type: functional, organism-based; procedure, shortened: as §2
Nakaseomyces glabratus [13] = experiment: as §1, with “against” for “against 2.44 x 10^8 CFU”, “4205” for “4293”, “30” for “25”, “po” for “ip”; type: functional, organism-based; procedure, shortened: as §2
Nakaseomyces glabratus [14] = experiment: as §1, with “fluconazole-resistant” for “2.44 x 10^8 CFU fluconazole-susceptible”, “4198” for “4293”, “30” for “25”, “po” for “ip”; type: functional, organism-based; procedure, shortened: as §2
Candida parapsilosis [15] = experiment: Antifungal activity against Candida parapsilosis ATCC 22019 after 48 hrs by microdilution method; type: functional; conditions: Lodderomyces parapsilosis, ATCC 22019, 48 h
Procedure, shortened: (§4)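 CLSI M27-A2 broth microdilution. Final ranges: POS, CAS, AMB 0.0078–8.0 μg/ml; FLC 0.125–64 μg/ml. Incubated at 35°C, read at 24 and 48 h by OD490. MIC for POS, FLC, CAS: first concentration giving 50% lower turbidity than control; for AMB: 90% lower. Run in quintuplicate; C. parapsilosis ATCC 22019 as quality control.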

Nakaseomyces glabratus [16] = experiment: Antifungal activity against Candida glabrata isolate 4198 after 48 hrs by microdilution method; type: functional; conditions: isolate 4198, 48 h; procedure, shortened: as §4
Nakaseomyces glabratus [17] = experiment: Antifungal activity against Candida glabrata isolate 4205 after 48 hrs by microdilution method; type: functional; procedure, shortened: as §4
Nakaseomyces glabratus [18] = experiment: Antifungal activity against Candida glabrata isolate 4293 after 48 hrs by microdilution method; type: functional; procedure, shortened: as §4
Nakaseomyces glabratus [19] = experiment: Antifungal activity against Candida glabrata isolate 4370 after 48 hrs by microdilution method; type: functional; procedure, shortened: as §4
Candida parapsilosis [20] = experiment: Fungistatic activity against Candida parapsilosis ATCC 22019 assessed as 99.9% reduction of int initial fungal load at 8 times MIC after 48 hrs using colony count method by time-kill method; type: functional, organism-based
Nakaseomyces glabratus [21] = experiment: Fungistatic activity against Candida glabrata 4370 assessed as 99.9% reduction of int initial fungal load at 8 times MIC after 48 hrs using colony count method by time-kill method; type: functional, organism-based; procedure, shortened: as §3
Nakaseomyces glabratus [22] = experiment: as §1, with “1.04” for “2.44”, “1” for “25”; type: functional, organism-based
Procedure, shortened: (§5)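 Neutropenia induced in male CD1 mice (25 g) with cyclophosphamide 200 mg/kg i.p. on days −4, +1 and +4. Mice were infected i.v. via the tail vein (0.2 ml). Drug was given i.p. at […], starting 24 h post-challenge, for 6 consecutive days. Kidney pairs were homogenized on day 7 and plated on Sabouraud dextrose agar for CFU counts. Groups had 7–8 mice.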

Candida parapsilosis [23] = experiment: Antifungal activity against Candida parapsilosis ATCC 22019 after 24 hrs by microdilution method; type: functional; conditions: Lodderomyces parapsilosis, ATCC 22019, 24 h
Procedure, shortened: (§6)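 CLSI M27-A2 broth microdilution. Final drug ranges were 0.0078–8.0 μg/ml for POS, CAS and AMB, and 0.125–64 μg/ml for FLC. Plates were incubated at 35°C and read by OD490 at 24 h. The MIC was the first concentration giving 50% turbidity reduction versus control (POS, FLC, CAS) or 90% (AMB). Run in quintuplicate.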

Nakaseomyces glabratus [24] = experiment: Antifungal activity against Candida glabrata isolate 4198 after 24 hrs by microdilution method; type: functional; conditions: isolate 4198, 24 h; procedure, shortened: as §4
Nakaseomyces glabratus [25] = experiment: Antifungal activity against Candida glabrata isolate 4205 after 24 hrs by microdilution method; type: functional; procedure, shortened: as §4
Nakaseomyces glabratus [26] = experiment: Antifungal activity against Candida glabrata isolate 4293 after 24 hrs by microdilution method; type: functional; procedure, shortened: as §6
Nakaseomyces glabratus [27] = experiment: Antifungal activity against Candida glabrata isolate 4370 after 24 hrs by microdilution method; type: functional; procedure, shortened: as §4
Nakaseomyces glabratus [28] = experiment: Fungicidal activity against Candida glabrata isolate 4198 assessed as 99.9% reduction of initial fungal load at 8 times MIC after 48 hrs using colony count method by time-kill method; type: functional, organism-based; conditions: in the assay text read “after 24 hrs” for “after 48 hrs”
Procedure, shortened: (§7)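 Time-kill assay. The inoculum was set to 0.5 McFarland in water and diluted 1:10 into MOPS-buffered RPMI 1640 with drug at 0.5× or 8× MIC, then shaken at 35°C. Samples were taken at 0, 2, 4, 8 and 24 h, serially diluted and plated in triplicate on Sabouraud agar, with 48 h at 35°C. Detection limit was 20 CFU/ml. Fungicidal was defined as a 99.9% drop from the initial inoculum. Each isolate was tested at least twice.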

Nakaseomyces glabratus [29] = experiment: Fungicidal activity against Candida glabrata isolate 4205 assessed as 99.9% reduction of initial fungal load at 8 times MIC […] using colony count method by time-kill method; type: functional, organism-based; procedure, shortened: as §7
Nakaseomyces glabratus [30] = experiment: Fungicidal activity against Candida glabrata isolate 4293 assessed as 99.9% reduction of initial fungal load at 8 times MIC […] using colony count method by time-kill method; type: functional, organism-based
Nakaseomyces glabratus [31] = experiment: as §1, with “1” for “25”; type: functional, organism-based; procedure, shortened: as §5

Structure (SMILES)	Activity (Nakaseomyces glabratus [1])	Activity (Nakaseomyces glabratus [2])	Activity (Nakaseomyces glabratus [3])	Activity (Nakaseomyces glabratus [4])	Activity (Nakaseomyces glabratus [5])	Activity (Candida parapsilosis [6])	Activity (Nakaseomyces glabratus [7])	Activity (Nakaseomyces glabratus [8])	Activity (Nakaseomyces glabratus [9])	Activity (Nakaseomyces glabratus [10])	Activity (Nakaseomyces glabratus [13])	MIC (Candida parapsilosis [15])	MIC (Nakaseomyces glabratus [16])	MIC (Nakaseomyces glabratus [17])	MIC (Nakaseomyces glabratus [18])	MIC (Nakaseomyces glabratus [19])	Activity (Candida parapsilosis [20])	Activity (Nakaseomyces glabratus [21])	Activity (Nakaseomyces glabratus [22])	Activity (Nakaseomyces glabratus [31])	also measured
CC[C@@H]([C@H](C)O)n1ncn(-c2ccc(N3CCN(c4ccc(OC[C@@H]5CO[C@@](Cn6cncn6)(c6ccc(F)cc6F)C5)cc4)CC3)cc2)c1=O [POSACONAZOLE]	Active	Active	Active	Active	Active	Active	Active	Active	Active	Active	Active	≤ 0.03 µg/mL	0.5 µg/mL (≈ 0.713 µM)	≤ 0.03 µg/mL	0.25 µg/mL (≈ 0.357 µM)	0.06 µg/mL (≈ 0.0856 µM)	Active	Active	inactive	–	Activity (Nakaseomyces glabratus [11]): Active; Activity (Nakaseomyces glabratus [12]): Active; Activity (Nakaseomyces glabratus [14]): Active
CC[C@H](C)C[C@H](C)CCCCCCCCC(=O)N[C@H]1C[C@@H](O)[C@@H](NCCN)NC(=O)[C@@H]2[C@@H](O)CCN2C(=O)[C@H]([C@H](O)CCN)NC(=O)[C@H]([C@H](O)[C@@H](O)c2ccc(O)cc2)NC(=O)[C@@H]2C[C@@H](O)CN2C(=O)[C@H]([C@@H](C)O)NC1=O [CASPOFUNGIN]	–	–	Active	Active	Active	Active	Active	–	–	–	–	–	–	–	–	–	–	–	Active	Active	MIC (Candida parapsilosis [23]): 0.25 µg/mL (≈ 0.229 µM); MIC (Nakaseomyces glabratus [24]): 0.25 µg/mL (≈ 0.229 µM); MIC (Nakaseomyces glabratus [25]): 0.25 µg/mL (≈ 0.229 µM); MIC (Nakaseomyces glabratus [26]): ≤ 0.03 µg/mL; MIC (Nakaseomyces glabratus [27]): 0.125 µg/mL (≈ 0.114 µM); Activity (Nakaseomyces glabratus [28]): inactive; Activity (Nakaseomyces glabratus [29]): inactive; Activity (Nakaseomyces glabratus [30]): inactive
C[C@@H]1[C@H](O)[C@@H](C)/C=C/C=C/C=C/C=C/C=C/C=C/C=C/[C@H](O[C@@H]2O[C@H](C)[C@@H](O)[C@H](N)[C@@H]2O)C[C@@H]2O[C@](O)(C[C@@H](O)C[C@@H](O)[C@H](O)CC[C@@H](O)C[C@@H](O)CC(=O)O[C@H]1C)C[C@H](O)[C@H]2C(=O)O [AMPHOTERICIN B]	–	–	Active	Active	Active	Active	Active	–	–	–	–	1 µg/mL (≈ 1.08 µM)	0.5 µg/mL (≈ 0.541 µM)	0.5 µg/mL (≈ 0.541 µM)	0.5 µg/mL (≈ 0.541 µM)	1 µg/mL (≈ 1.08 µM)	Active	Active	Active	Active	Activity (Nakaseomyces glabratus [28]): Active; Activity (Nakaseomyces glabratus [29]): Active; Activity (Nakaseomyces glabratus [30]): Active
OC(Cn1cncn1)(Cn1cncn1)c1ccc(F)cc1F [FLUCONAZOLE]	Active	inactive	Active	Active	Active	Active	Active	Active	Active	Active	Active	4 µg/mL (≈ 13.1 µM)	> 64 µg/mL	1 µg/mL (≈ 3.27 µM)	32 µg/mL (≈ 104 µM)	16 µg/mL (≈ 52.2 µM)	Active	Active	–	Active	Activity (Nakaseomyces glabratus [14]): inactive
